Drawing on ChEMBL document CHEMBL3871276, “Synthesis, antiamoebic and molecular docking studies of furan-thiazolidinone hybrids” (Eur J Med Chem, 2016), this text covers IC50, Ki and Activity for 20 compounds.

The IC50 is the concentration needed to halve the response being measured. In general, Ki refers to the dissociation constant of the complex between target and ligand, obtained from inhibition or displacement. A lower Ki goes with a stronger hold on the target.

Molecules are shown by their SMILES.

Data set [1] deals with Entamoeba histolytica. The data set is described as follows: Antiamoebic activity against Entamoeba histolytica HM-1:IMSS trophozoites after 72 hrs by eosin staining based microdilution method. It is filed as functional. The procedure, abridged:
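Trophozoites grown in Diamond TYIS-33 medium. Compounds in DMSO, 1 mg/mL stock, two-fold serial dilutions. 1.7 x 10⁴ organisms/well, plate gassed with nitrogen 10 min, 37 °C for 72 h. Wells washed with 0.9% NaCl, fixed with methanol, stained with 0.5% eosin for 15 min, dye released with 0.1 N NaOH, OD 490 nm. IC50 from linear regression of % inhibition vs log dose. Triplicate wells, repeated thrice.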
For orientation: In broth dilution the organism is exposed to a series of concentrations in liquid medium.

Data set [2] addresses T1, Thioredoxin reductase (Entamoeba histolytica, UniProt C4LW95).
T1 sequence (C4LW95 whole entry): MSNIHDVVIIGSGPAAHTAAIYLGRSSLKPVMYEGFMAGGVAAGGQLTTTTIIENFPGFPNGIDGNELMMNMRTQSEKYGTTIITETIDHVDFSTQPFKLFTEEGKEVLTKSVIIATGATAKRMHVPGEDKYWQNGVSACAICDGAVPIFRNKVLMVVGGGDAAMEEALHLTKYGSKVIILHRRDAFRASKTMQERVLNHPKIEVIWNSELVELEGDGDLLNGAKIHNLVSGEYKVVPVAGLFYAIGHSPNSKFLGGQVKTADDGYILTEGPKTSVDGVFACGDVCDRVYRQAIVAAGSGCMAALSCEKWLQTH
Description: Inhibition of Entamoeba histolytica thioredoxin reductase.

A short description of data set [3]: Inhibition of Entamoeba histolytica O-acetyl-L-serine sulfohydrolase preincubated with enzyme followed by TNB substrate addition measured after 30 mins by UV-Visible spectrophotometric method. The following applies: in the assay text read “OAS substrate” for “TNB substrate”. The essentials:
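Recombinant EhOASS (90 μg) in 100 mM HEPES pH 7.0 with […], inhibitor 0.25–500 μM, preincubated 30 min at room temperature. Reaction started with O-acetyl-L-serine. TNB disappearance followed at 412 nm. % decrease in activity taken relative to the uninhibited reaction. IC50 from % inhibition vs log inhibitor concentration.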

Data set [4] is described as follows: Cytotoxicity against CHO cells assessed as reduction in cell viability after 48 hrs by MTT assay. It is filed as toxicity, cell-based, Cricetulus griseus. As to conditions: for IC50 at 48 h: Chinese hamster, CHO cells; for Activity: chinese hamster, cho, 48 h. The procedure, abridged:
(§1)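 Chinese hamster ovary cells in RPMI with 10% FBS and 1% penicillin-streptomycin-neomycin. 5,000 cells/well, in triplicate, exposed to compound or vehicle DMSO at 37 °C, 5% CO2 for 48 h or 72 h. MTT (5 mg/mL in PBS) added for 4 h, formazan dissolved in DMSO, absorbance at 570 nm. Viability expressed as % of DMSO control.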
Background: Tetrazolium dyes change colour on reduction, which living cells bring about.

The nature of data set [5]: Cytotoxicity against CHO cells assessed as reduction in cell viability after 72 hrs by MTT assay. It is filed as toxicity, cell-based, Cricetulus griseus. As to conditions: for IC50 at 72 h: Chinese hamster, CHO cells; for Activity: chinese hamster, cho, 72 h. The essentials: as §1
The nature of data set [6]: Cytotoxicity against CHO cells assessed as reduction in cell viability at 2.5 to 50 uM after 48 hrs by MTT assay. It is filed as toxicity, cell-based, Cricetulus griseus. As to conditions: chinese hamster. The procedure, abridged: as §1
Data set [7] can be described thus: Cytotoxicity against CHO cells assessed as reduction in cell viability at 2.5 to 25 uM after 72 hrs by MTT assay. It counts as toxicity, cell-based, Cricetulus griseus. The following applies: chinese hamster. The procedure, abridged: as §1
A short description of data set [8]: Cytotoxicity against CHO cells assessed as reduction in cell viability at 100 uM after 48 hrs by MTT assay. It is filed as toxicity, cell-based, Cricetulus griseus. The following applies: chinese hamster. The procedure, abridged: as §1
The nature of data set [9]: Cytotoxicity against CHO cells assessed as reduction in cell viability at 50 uM after 72 hrs by MTT assay. It counts as toxicity, cell-based, Cricetulus griseus. The following applies: chinese hamster. The essentials:
as §1

On to `S=C(NCc1ccco1)Nc1ccccc1`, for which the IC50 in [1] came to 8.22 µM.
Turning to `O=C1/C(=C/c2ccc3c(c2)OCO3)S/C(=N\c2ccccc2)N1Cc1ccco1`, in data set [1], it took 2.97 µM to reach half-maximal inhibition (IC50). Moreover, the figures for the inhibition constant (Ki) in data set [2] and in data set [3] were 27 µM and 343 µM, respectively.
For `CCOc1ccc(/C=C2\S/C(=N\c3ccccc3)N(Cc3ccco3)C2=O)cc1` the same measures were 2.03 µM, 4.66 µM and 149 µM.
For `COc1ccc(/C=C2\S/C(=N\c3ccccc3)N(Cc3ccco3)C2=O)cc1OC`, in [1], the IC50 turned out to be 0.47 µM. Besides, the IC50 at 48 h in [4] is greater than 400 µM. The Activity result was “Dose-dependent effect” in data set [4]; “Dose-dependent effect” in [5]; “Non-Toxic” in [6]; “Non-Toxic” in [7]; “Non-Toxic” in data set [8]; “Non-Toxic” in data set [9]. The IC50 at 72 h in data set [5] was greater than 250 µM. In data set [2], this compound had a Ki of 0.68 µM.
Regarding `O=C(CSc1nc(O)cc(=O)[nH]1)c1c[nH]c2ccccc12`, the Ki in data set [3] stood at 25.6 µM.
Compound `O=C1/C(=C/c2ccccn2)S/C(=N\c2ccccc2)N1Cc1ccco1` gave an IC50 in data set [1] of 0.27 µM. Further, the IC50 at 48 h in data set [4] was greater than 400 µM. The Activity entry in [4] is “Dose-dependent effect”; in data set [5], “Dose-dependent effect”; in [6], “Non-Toxic”; in [7], “Non-Toxic”; in data set [8], “Non-Toxic”; in data set [9] it was “Non-Toxic”. The IC50 at 72 h in [5] is greater than 250 µM. This compound also had a Ki in data set [2] of 0.39 µM.
Consider `Cc1ccc(/C=C2\S/C(=N\c3ccccc3)N(Cc3ccco3)C2=O)cc1`, for which the IC50 in data set [1] amounted to 1.48 µM. Also, the IC50 at 48 h in [4] turned out to be 421 µM. Further, the Activity result in [4] was “Dose-dependent effect”; in [5] it was “Dose-dependent effect”; in data set [6], “Non-Toxic”; in [7] it was “Non-Toxic”. In addition, the concentration for half-maximal inhibition (IC50) at 72 h in data set [5] is 185 µM. For the same compound, the affinity in data set [2], expressed as Ki, was 2.82 µM.
In turn, `COc1ccc(/C=C2\S/C(=N\c3ccccc3)N(Cc3ccco3)C2=O)cc1` gave an IC50 in data set [1] of 1.35 µM. Moreover, the IC50 at 48 h in data set [4] was greater than 400 µM. Further, the Activity result in [4] was “Dose-dependent effect”; in [5] it was “Dose-dependent effect”; in data set [6], “Non-Toxic”; in [7] it was “Non-Toxic”. For the same compound, in data set [5], the IC50 at 72 h is greater than 250 µM. The Ki in [2] is 2.07 µM.
Turning to `O=C1CS/C(=N\c2ccccc2)N1Cc1ccco1`, in data set [1], inhibition was half-maximal at 3.57 µM (IC50). Besides, the results for the Ki in [2] and in data set [3] were 337 µM and 2240 µM, respectively.
In data set [1], `O=C1/C(=C/c2ccccc2)S/C(=N\c2ccccc2)N1Cc1ccco1` gave an IC50 of 2.25 µM. The Ki in data set [2] is 10.9 µM; in [3], 58 µM.
As to `COc1cc(/C=C2\S/C(=N\c3ccccc3)N(Cc3ccco3)C2=O)cc(OC)c1OC`, in data set [1], inhibition was half-maximal at 1.24 µM (IC50). Further, the IC50 at 48 h in [4] was greater than 400 µM. The Activity result in data set [4] is “Dose-dependent effect”; in data set [5] it was “Dose-dependent effect”; in data set [6], “Non-Toxic”; in [7], “Non-Toxic”. Further, the IC50 at 72 h in data set [5] was greater than 250 µM. Moreover, the Ki in data set [2] is 1.05 µM.
For `O=C1/C(=C/c2ccc([N+](=O)[O-])cc2)S/C(=N\c2ccccc2)N1Cc1ccco1`, the IC50 in data set [1] stood at 2.87 µM. Moreover, the Ki in [2] came to 16.1 µM; in [3], 98.6 µM.
The matching figures for `CC(C)Oc1ccc(/C=C2\S/C(=N\c3ccccc3)N(Cc3ccco3)C2=O)cc1`: 2.2 µM, 5.68 µM and 54.8 µM.
As for `COc1ccc(OC)c(/C=C2\S/C(=N\c3ccccc3)N(Cc3ccco3)C2=O)c1`, the IC50 in data set [1] came to 0.67 µM. Also, the IC50 at 48 h in data set [4] is greater than 400 µM. Further, the Activity result in data set [4] is on record as “Dose-dependent effect”; in data set [5], “Dose-dependent effect”; in [6] it was “Non-Toxic”; in [7] it was “Non-Toxic”; in [8], “Non-Toxic”; in [9] it was “Non-Toxic”. Besides, the IC50 at 72 h in [5] was greater than 250 µM. Further, the affinity in data set [2] corresponds to a Ki of 0.69 µM.
`O=C1/C(=C/c2ccc(Cl)cc2)S/C(=N\c2ccccc2)N1Cc1ccco1` gave an IC50 in [1] of 2.33 µM. Moreover, the Ki in [2] amounted to 6.23 µM; in data set [3], 84.3 µM.
With `O=C1/C(=C/c2ccc(O)cc2)S/C(=N\c2ccccc2)N1Cc1ccco1`, in [1], 1.04 µM corresponded to half-maximal inhibition (IC50). For the same compound, the IC50 at 48 h in [4] stood at 400 µM. For the same compound, the Activity result in data set [4] is listed as “Dose-dependent effect”; in data set [5] it was “Dose-dependent effect”; in data set [6] it was “Non-Toxic”; in data set [7], “Non-Toxic”. The IC50 at 72 h in data set [5] is greater than 250 µM. In data set [2], this compound came in with a Ki of 0.73 µM.
In [1], `O=C1/C(=C/c2cccc([N+](=O)[O-])c2)S/C(=N\c2ccccc2)N1Cc1ccco1` yielded an IC50 of 1.95 µM. The values for the inhibition constant Ki in data set [2] and in [3] were 3.56 µM and 46.8 µM, respectively.
For `O=C1/C(=C/c2cccc(Cl)c2)S/C(=N\c2ccccc2)N1Cc1ccco1` the same measures were 1.95 µM, 3.16 µM and 45.8 µM.
The compound `Cc1ncc([N+](=O)[O-])n1CCn1cc(-c2ccccn2)nn1` yielded a Ki in [2] of 2.88 µM.
For `Cc1ncc([N+](=O)[O-])n1CCO` [METRONIDAZOLE], the IC50 at 48 h in data set [4] was greater than 400 µM. Also, the IC50 at 72 h in data set [5] was found to be 280 µM. Also, the Activity entry in data set [6] and in [7] was “Non-Toxic” in each case. The figures for the Ki in data set [2] and in [3] were 3.3 µM and 42.6 µM, respectively.
